Results from PMC7596007 (Cell, 2020).

Tests used:
[1] = tested on: cardiovascular and respiratory functions of rats; assay: Non-invasive measurement of cardiovascular and respiratory functions; assay type: in vivo; conditions: rat
In short: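 Anaesthetised rats had the neck trimmed for a size-matched collar sensor of a non-invasive pulse oximeter. Recorded heart rate, pulse distention (local blood flow), breath rate and oxygen saturation after test compound or SBECD vehicle. Monitored 60-600 min; maximal signal deflection taken; 1-4 animals per dose.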

[2] = target: β-cardiac myosin isolated from human heart left ventricle (Homo sapiens, UniProt P12883); assay: Actin-activated ATPase inhibition, human heart left ventricle myosin; assay type: biochemical
In short: (§1)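 Steady-state actin-activated ATPase measured by NADH-PK/LDH coupled assay at 25°C for 15 min. Buffer: 10 mM MOPS pH 7.0, 4 mM MgCl2, 2 mM β-mercaptoethanol, with 0.5 mM ATP, 25 μM F-actin, 1 mM PEP, 200 μM NADH and 2% PK/LDH. NADH decrease followed at 340 nm; activity taken from linear regression of absorbance over time. Inhibitor added at varied concentrations in DMSO (1% final).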

[3] = target: expressed human β-cardiac myosin (Homo sapiens, UniProt P12883); assay: Actin-activated steady-state ATPase inhibition, expressed human β-cardiac myosin; assay type: biochemical
In short: as §1

[4] = tested on: skeletal myosin samples from m.vastus lateralis; assay: Actin-activated ATPase inhibition, human m. vastus lateralis biopsy myosin; assay type: biochemical; conditions: patient-derived biopsies; 56% fast isoforms
[5] = tested on: spastic rats after pyramidal tract lesion; assay: Spastic cerebral palsy rat model, cylinder assay; assay type: in vivo; conditions: Rat-B and C, three and five hours after oral 20 mg/kg treatment
[6] = target: fast skeletal myosin-2 isoforms isolated from rabbit psoas muscle (Oryctolagus cuniculus, UniProt Q28641); assay: Actin-activated steady-state ATPase inhibition, rabbit psoas skeletal myosin; assay type: biochemical
In short: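 Rabbit psoas S1 made by α-chymotrypsin digestion (0.25 mg/ml, 10 min, 25°C), stopped with 3 mM PMSF, then purified on MonoS. Assayed by NADH-PK/LDH coupled ATPase at 25°C for 15 min: 0.5 mM ATP, 25 μM F-actin, 10 mM MOPS pH 7.0, 4 mM MgCl2. Rate read at 340 nm by linear regression; inhibitor at varied concentrations, 1% DMSO.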

[7] = tested on: spastic rats after pyramidal tract lesion; assay: Spastic cerebral palsy rat model, open-field gait analysis; assay type: in vivo; conditions: for ratio of left turns: Rat-A, 15% before
In short: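 Spasticity induced in rats by stereotaxic injection of 15 μl ethanol into the left pyramidal tract (ML −0.8, AP −10, DV 9.7 mm from dura). Rats filmed for 15 min in an 80×80 cm open field with transparent floor, with deep-learning 3D paw tracking. Gait parameters Z-scored and run through PCA. Falls and cramps normalised to distance. Oral 15 or 20 mg/kg; recorded before and 1-21 h after dosing.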

[8] = target: slow skeletal/β-cardiac myosin isolated from left ventricle of porcine heart (Sus scrofa, UniProt P79293); assay: Actin-activated steady-state ATPase inhibition, porcine cardiac myosin; assay type: biochemical; conditions: even at extremely high concentrations
[9] = tested on: human adult lung (hLFa) fibroblast; assay: CyQUANT LDH Cytotoxicity assay, lung fibroblasts; assay type: cell-based; conditions: 20 μM and 50 μM, 48 and 120 hours
In short: (§2)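 LDH release (CyQUANT kit, per manufacturer) from human adult dermal and lung fibroblasts. Cells exposed to 20 or 50 μM test compound for 48 and 120 h.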

[10] = tested on: skeletal myosin samples from m.soleus; assay: Actin-activated ATPase inhibition, human m. soleus biopsy myosin; assay type: biochemical; conditions: patient-derived biopsy; 28% fast isoforms
hERG potassium channel = hERG potassium channel (Homo sapiens, UniProt Q12809); assay: Predictor hERG Fluorescence Polarization Assay; assay type: binding; conditions: up to 5 μM
In short: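 Outsourced hERG fluorescence-polarisation binding assay, test compound up to 5 μM. Mean ± SEM, n = 2.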

[11] = Concentration measurement from tissue samples; assay type: in vivo; conditions: rat
In short: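 Male Wistar rats (200-250 g) dosed i.p. or orally, over-anaesthetised; tissues collected and frozen at −80°C. Extracts chloroform-dried, taken up in 50/50 water-acetonitrile, sonicated, centrifuged, then ultracentrifuged (60,000 rpm, 10°C, 60 min). HPLC-MS on RP-18 column, isocratic 50% H2O (0.1% TFA)/50% ACN (0.09% TFA), 0.5 ml/min. Quantified from 400 nm peak area against a calibration curve.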

smooth muscle myosin-2 = smooth muscle myosin-2 (Gallus gallus, UniProt P10587); assay: Actin-activated steady-state ATPase inhibition, smooth muscle myosin; assay type: biochemical, chicken; conditions: even at extremely high concentrations
In short: as §1

TA98 = assay: Ames MPF reverse mutagenicity assay, TA98; assay type: cell-based, S.typhimurium; conditions: absence and presence of rat liver S9 fraction
In short: (§3)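 Ames MPF reverse mutagenicity run per kit instructions on Salmonella TA98 and TA100. Each strain tested without and with phenobarbital/β-naphthoflavone-induced rat liver S9 fraction.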

[12] = tested on: rat hindleg isometric force; assay: Isometric force measurement of rat hindleg; assay type: in vivo
NM2B = NM2B (Homo sapiens, UniProt P35580); assay: Actin-activated steady-state ATPase inhibition, NM2B; assay type: biochemical; conditions: even at extremely high concentrations
In short: as §1

NM2A = NM2A (Homo sapiens, UniProt P35579); assay: Actin-activated steady-state ATPase inhibition, NM2A; assay type: biochemical; conditions: even at extremely high concentrations
In short: as §1

Caco-2 = Caco-2 permeability assay; assay type: in vitro ADME; conditions: faster transfer in the absorptive direction over the excretive direction
In short: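 Outsourced Caco-2 permeability, measured apical-to-basolateral and basolateral-to-apical, in the presence of two transporter inhibitors. Mean ± SD, n = 2.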

484 kinases = assay: SelectScreen Kinase Profiling panel; assay type: biochemical, human; conditions: 5 μM
In short: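 Outsourced SelectScreen panel of wild-type and common mutant human kinases; test compound at 5 μM. Mean ± SEM, n = 2.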

[13] = target: human non-muscle myosin-2C (NM2C) (Homo sapiens, UniProt Q7Z406); assay: Actin-activated steady-state ATPase inhibition, NM2C wild type; assay type: biochemical; conditions: wild-type form
In short: as §1

[14] = tested on: 186 different human G-protein-coupled-receptors (GPCRs); assay: gpcrMAX panel; assay type: cell-based; conditions: 5 μM; 186 GPCRs
In short: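 gpcrMAX service panel of 186 human GPCRs from 60 families, read in both agonist and inhibition modes; test compound at 5 μM. Mean ± SEM, n = 2.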

TA100 = assay: Ames MPF reverse mutagenicity assay, TA100; assay type: cell-based, S.typhimurium; conditions: absence and presence of rat liver S9 fraction
In short: as §3

NM2C^F490L variant = NM2C^F490L variant (Homo sapiens, UniProt Q7Z406, F490L); assay: Actin-activated steady-state ATPase inhibition, NM2C F490L variant; assay type: biochemical; conditions: expressed variant
In short: as §1

[15] = tested on: human adult dermal fibroblast (hDFa); assay: CyQUANT LDH Cytotoxicity assay, dermal fibroblasts; assay type: cell-based; conditions: 20 μM and 50 μM, 48 and 120 hours
In short: as §2

[16] = tested on: 23 human hormone nuclear receptors (HNR); assay: SelectScreen Nuclear Receptor Profiling; assay type: binding; conditions: 5 μM; 23 receptors
In short: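 Outsourced SelectScreen binding profile on 23 human hormone nuclear receptors; test compound at 5 μM. Mean ± SEM, n = 2.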

Chain of β-cardiac myosin isolated from human heart left ventricle (P12883 85-778 limits assumed): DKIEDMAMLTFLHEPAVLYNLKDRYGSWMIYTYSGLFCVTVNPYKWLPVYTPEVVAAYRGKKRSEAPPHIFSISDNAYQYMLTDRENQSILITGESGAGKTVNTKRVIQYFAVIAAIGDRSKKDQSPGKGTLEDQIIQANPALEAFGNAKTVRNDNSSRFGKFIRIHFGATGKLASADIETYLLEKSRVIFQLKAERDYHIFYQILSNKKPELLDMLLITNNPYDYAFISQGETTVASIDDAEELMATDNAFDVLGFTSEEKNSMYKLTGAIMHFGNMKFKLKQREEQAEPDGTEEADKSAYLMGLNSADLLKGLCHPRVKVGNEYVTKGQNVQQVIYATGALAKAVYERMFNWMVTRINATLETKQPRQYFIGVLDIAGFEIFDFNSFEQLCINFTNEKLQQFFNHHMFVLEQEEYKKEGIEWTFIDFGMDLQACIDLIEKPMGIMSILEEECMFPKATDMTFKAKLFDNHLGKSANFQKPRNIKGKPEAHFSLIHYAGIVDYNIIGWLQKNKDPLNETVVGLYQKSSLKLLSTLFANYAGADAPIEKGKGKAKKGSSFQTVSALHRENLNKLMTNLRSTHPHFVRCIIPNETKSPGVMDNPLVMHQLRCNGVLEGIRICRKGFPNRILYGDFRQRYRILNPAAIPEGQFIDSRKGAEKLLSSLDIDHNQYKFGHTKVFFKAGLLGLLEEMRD
Chain of β-cardiac myosin isolated from human heart left ventricle (P08590 whole entry partner): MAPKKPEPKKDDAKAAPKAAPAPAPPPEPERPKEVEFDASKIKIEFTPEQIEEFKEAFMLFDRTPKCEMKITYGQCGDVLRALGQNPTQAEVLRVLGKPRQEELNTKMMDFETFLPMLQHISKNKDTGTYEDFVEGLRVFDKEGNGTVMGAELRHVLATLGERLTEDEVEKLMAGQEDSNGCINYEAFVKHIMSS
Chain of expressed human β-cardiac myosin (P12883 85-778 limits assumed): as the sequence (P12883 85-778 limits assumed) above
Chain of expressed human β-cardiac myosin (P08590 whole entry partner): as the sequence (P08590 whole entry partner) above
Chain of NM2A (P35579 1-775): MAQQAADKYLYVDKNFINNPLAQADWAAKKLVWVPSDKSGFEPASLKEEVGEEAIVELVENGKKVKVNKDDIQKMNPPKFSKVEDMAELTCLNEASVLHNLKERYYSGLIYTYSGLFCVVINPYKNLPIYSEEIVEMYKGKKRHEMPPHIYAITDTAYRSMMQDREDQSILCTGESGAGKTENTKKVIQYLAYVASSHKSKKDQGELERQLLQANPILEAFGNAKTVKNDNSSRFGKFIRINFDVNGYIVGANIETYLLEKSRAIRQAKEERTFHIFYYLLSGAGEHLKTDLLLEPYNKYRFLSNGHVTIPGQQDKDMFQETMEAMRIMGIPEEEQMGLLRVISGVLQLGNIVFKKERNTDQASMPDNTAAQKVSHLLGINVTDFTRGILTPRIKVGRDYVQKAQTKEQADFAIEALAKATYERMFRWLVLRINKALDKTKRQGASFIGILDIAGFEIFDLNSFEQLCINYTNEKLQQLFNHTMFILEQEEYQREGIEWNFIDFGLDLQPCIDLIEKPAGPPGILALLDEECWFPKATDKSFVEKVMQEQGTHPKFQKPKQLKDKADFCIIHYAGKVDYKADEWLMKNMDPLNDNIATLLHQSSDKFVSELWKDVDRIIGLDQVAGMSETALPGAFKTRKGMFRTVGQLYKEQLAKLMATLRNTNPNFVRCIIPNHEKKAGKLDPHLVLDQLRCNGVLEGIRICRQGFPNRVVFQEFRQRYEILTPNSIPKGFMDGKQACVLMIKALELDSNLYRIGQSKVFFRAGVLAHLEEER
Chain of human non-muscle myosin-2C (NM2C) (Q7Z406 1-799): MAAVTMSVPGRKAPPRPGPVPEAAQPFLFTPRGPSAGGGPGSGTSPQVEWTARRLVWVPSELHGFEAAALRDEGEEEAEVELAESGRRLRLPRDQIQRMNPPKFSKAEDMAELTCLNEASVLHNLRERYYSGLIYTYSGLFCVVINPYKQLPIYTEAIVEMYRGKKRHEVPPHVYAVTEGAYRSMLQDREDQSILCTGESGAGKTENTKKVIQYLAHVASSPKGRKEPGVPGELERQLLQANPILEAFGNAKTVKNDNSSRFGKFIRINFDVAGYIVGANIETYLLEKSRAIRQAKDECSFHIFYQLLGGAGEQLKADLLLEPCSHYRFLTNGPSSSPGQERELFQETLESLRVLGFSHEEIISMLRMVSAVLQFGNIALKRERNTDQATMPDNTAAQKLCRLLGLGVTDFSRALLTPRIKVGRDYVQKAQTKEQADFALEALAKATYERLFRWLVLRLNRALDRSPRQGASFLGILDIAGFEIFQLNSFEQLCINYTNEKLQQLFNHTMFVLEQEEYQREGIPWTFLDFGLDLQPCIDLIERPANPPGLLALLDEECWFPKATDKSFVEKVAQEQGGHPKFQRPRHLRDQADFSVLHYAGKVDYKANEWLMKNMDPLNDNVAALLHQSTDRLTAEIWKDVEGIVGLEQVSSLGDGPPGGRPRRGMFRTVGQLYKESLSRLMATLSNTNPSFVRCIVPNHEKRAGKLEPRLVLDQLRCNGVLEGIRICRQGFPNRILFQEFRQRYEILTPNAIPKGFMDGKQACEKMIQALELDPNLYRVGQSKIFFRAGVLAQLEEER
Chain of hERG potassium channel (Q12809 whole entry): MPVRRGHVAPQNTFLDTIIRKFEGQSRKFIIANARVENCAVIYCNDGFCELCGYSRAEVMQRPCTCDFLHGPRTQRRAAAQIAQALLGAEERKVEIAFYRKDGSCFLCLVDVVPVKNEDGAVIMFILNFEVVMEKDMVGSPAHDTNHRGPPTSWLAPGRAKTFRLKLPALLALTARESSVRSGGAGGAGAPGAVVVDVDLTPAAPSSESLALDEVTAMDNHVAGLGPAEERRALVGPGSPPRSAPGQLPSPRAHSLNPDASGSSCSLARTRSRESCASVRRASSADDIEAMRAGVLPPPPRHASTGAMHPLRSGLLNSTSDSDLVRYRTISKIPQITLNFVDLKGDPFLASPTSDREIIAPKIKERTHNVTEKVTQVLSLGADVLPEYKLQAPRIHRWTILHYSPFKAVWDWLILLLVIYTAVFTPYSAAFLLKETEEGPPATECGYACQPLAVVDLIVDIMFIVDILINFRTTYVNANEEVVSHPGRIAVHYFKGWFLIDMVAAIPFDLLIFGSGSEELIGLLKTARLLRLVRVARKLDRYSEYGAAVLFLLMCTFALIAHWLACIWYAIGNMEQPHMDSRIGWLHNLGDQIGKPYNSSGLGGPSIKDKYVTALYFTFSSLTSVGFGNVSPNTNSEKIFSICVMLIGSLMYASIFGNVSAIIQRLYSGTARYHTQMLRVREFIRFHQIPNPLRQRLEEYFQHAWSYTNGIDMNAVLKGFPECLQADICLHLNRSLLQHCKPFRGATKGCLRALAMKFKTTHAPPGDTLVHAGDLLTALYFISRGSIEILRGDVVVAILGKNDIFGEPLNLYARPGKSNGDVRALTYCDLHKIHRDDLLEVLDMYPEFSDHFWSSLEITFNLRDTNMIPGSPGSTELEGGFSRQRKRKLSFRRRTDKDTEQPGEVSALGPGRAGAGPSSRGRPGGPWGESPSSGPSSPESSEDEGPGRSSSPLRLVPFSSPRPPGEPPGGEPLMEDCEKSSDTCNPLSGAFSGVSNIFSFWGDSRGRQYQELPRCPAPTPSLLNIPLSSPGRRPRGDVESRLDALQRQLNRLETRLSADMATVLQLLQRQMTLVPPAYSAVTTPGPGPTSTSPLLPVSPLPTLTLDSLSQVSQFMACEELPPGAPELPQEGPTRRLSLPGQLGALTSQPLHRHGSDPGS
Chain of NM2C^F490L variant (Q7Z406 1-799 F490L): as the sequence (Q7Z406 1-799) above, with F490L counted along it
Chain of NM2B (P35580 1-782): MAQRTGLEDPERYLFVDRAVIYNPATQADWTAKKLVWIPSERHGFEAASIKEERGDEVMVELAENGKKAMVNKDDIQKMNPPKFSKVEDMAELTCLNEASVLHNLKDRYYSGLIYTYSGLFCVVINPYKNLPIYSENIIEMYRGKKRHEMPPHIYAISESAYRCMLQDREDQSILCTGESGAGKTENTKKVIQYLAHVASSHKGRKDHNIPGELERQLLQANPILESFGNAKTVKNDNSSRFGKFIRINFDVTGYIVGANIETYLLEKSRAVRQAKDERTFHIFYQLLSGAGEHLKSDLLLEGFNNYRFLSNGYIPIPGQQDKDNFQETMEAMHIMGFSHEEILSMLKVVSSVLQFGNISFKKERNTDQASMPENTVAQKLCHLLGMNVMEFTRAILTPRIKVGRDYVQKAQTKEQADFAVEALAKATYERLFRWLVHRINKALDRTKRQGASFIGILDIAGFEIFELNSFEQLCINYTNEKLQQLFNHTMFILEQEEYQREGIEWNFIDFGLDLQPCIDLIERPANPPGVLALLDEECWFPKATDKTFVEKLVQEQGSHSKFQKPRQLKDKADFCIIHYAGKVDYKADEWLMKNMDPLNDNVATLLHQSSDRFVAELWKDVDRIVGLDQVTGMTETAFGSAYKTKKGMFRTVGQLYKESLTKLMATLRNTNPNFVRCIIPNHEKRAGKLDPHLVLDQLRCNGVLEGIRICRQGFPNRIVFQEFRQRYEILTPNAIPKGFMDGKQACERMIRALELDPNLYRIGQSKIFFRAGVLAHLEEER

SMILES: Cc1ccc2c(c1)C(=O)[C@]1(O)CCN(c3ccc(N)cc3)C1=N2 [AmBleb, para-aminoblebbistatin, reference compound]
- time to death due to heart failure ([1]; 16 mg/kg): ≤ 15 min

SMILES: Cc1ccc2c(c1)C(=O)C1(O)CCN(c3ccccc3)C1=N2 (stereo not drawn) [blebbistatin, reference compound]
- ATPase activity reduction of human cardiac myosin sample ([2]; human heart left ventricle): more than 90%
- ATPase activity inhibition of expressed human β-cardiac myosin [3]: completely blocked
- ATPase inhibition of m.vastus lateralis myosin sample [4]: more than 90%

SMILES: Cc1cc2c(s1)N=C1N(c3ccc(N4CCOCC4)cc3)CC[C@@]1(O)C2=O [MPH-220]
- standing up in the cylinder, wall touches with both forepaws [5]: same number of events as their healthy littermates
- ATPase inhibition of fast skeletal myosin (selectivity, in words) [6]: selective inhibition
- ratio of left turns ([7]; 40 minutes after 15 mg/kg treatment): 38%
- ratio of left turns ([7]; three hours after 15 mg/kg treatment): 51%
- relative frequency of random falling and spontaneous cramping ([7]; Rat-C, 20 mg/kg, open field test): decreased drastically
- persistence of enhanced gait functions ([7]; Rat-D, 20 mg/kg): persistent for five hours
- PC1 scores (major gait component) ([7]; global PCA, 20 mg/kg oral): significantly decreased
- time of maximal effect on PC1 scores ([7]; global PCA, 20 mg/kg oral): 3 h
- ATPase activity inhibition of cardiac myosin [8]: did not inhibit
- cytotoxicity (LDH) [9]: not toxic
- ATPase inhibition of m.soleus myosin sample [10]: 29%
- hERG potassium channel inhibition (hERG potassium channel): did not observe inhibition
- ATPase inhibition of human heart left ventricle β-cardiac myosin (in words) [2]: unaffected
- concentration in the diaphragm [11]: much lower compared to other striated muscle samples
- concentration in the liver [11]: only temporarily elevated
- concentration in target muscles relative to the inhibitory constant [IC50] ([11]; after 3 hours): 10 fold
- elimination from blood and other tissues ([11]; after 3 hours): completely eliminated
- concentration in cardiac tissue ([11]; high doses (up to 130 mg/kg)): 3000 to 7000 nM
- accumulation in skeletal muscle samples over other tissues ([11]; versus brain, heart, kidney and blood): few-fold accumulation
- ATPase activity inhibition of smooth muscle myosin-2 (smooth muscle myosin-2): did not inhibit
- effect on cardiovascular and respiratory functions ([1]; 18 mg/kg): neither 13 mg/kg MPH-188 (H) nor 18 mg/kg MPH-220 (I) had any significant effect
- cardiac and respiratory functions versus excipient control ([1]; 10-hour experiments under anesthesia): neither cardiac nor respiratory functions differed significantly
- maximum decrease in heart rate and blood flow parameters ([1]; 10-hour-long anesthesia): ≤ 25%
- cardiac function ([1]; concentration range effective in force relaxation): not perturbed
- mutagenicity, frameshift (TA98) (TA98): Lack of mutagenicity
- isometric force decrease τi.p. ([12]; 18 mg/kg, intraperitoneal injection in 200 μl DMSO, anesthetized rats): 34 min
- leg phase before force decrease, corresponding to absorption ([12]; 18 mg/kg, oral in 30% SBECD): 17 min
- isometric force decrease τp.o. ([12]; 18 mg/kg, orally through gavage tube in 30% SBECD, anesthetized rats): 53 min
- persistence of decreased force ([12]; rat hindleg, oral treatment): more than 10 hours
- ATPase activity inhibition of NM2B (NM2B): did not inhibit
- ATPase activity inhibition of expressed human β-cardiac myosin [3]: essentially unaffected
- ATPase activity inhibition of NM2A (NM2A): did not inhibit
- Caco-2 permeability (Caco-2): highly permeable
- kinase inhibition (484 kinases): ≤ 20%
- ATPase activity inhibition of NM2C [13]: not inhibited
- ATPase inhibition of m.vastus lateralis myosin sample [4]: 70%
- GPCR inhibition or activation [14]: ≤ 30%
- mutagenicity, base-pair substitution (TA100) (TA100): Lack of mutagenicity
- ATPase sensitivity of NM2C F490L variant (NM2C^F490L variant): became sensitive
- cytotoxicity (LDH) [15]: not toxic
- effect on hormone nuclear receptors [16]: remained unaffected
